Experimental data as given in ChEMBL document CHEMBL4680175, “Sulfonamide-based ring-fused analogues for CAN508 as novel carbonic anhydrase inhibitors endowed with antitumor activity: Design, synthesis, and in vitro biological evaluation” (Eur J Med Chem, 2020).

How the values were obtained:
HCT-116 = assay: Antitumor activity against human HCT116 cells assessed as cell growth inhibition at 10 uM incubated for 48 hrs by sulforhodamine B assay; assay type: functional; details: read-out: GI
In short: (§1)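 NCI Drug Evaluation Branch protocol: primary single-dose screen at 10 μM across a 57-line human cancer panel. Drug exposure is 48 h. Cell growth and viability are read by sulforhodamine B assay. Data are given as a mean graph of percent growth of treated cells and reported as percentage growth inhibition (GI%).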

SN12C = assay: Antitumor activity against human SN12C cells assessed as cell growth inhibition at 10 uM incubated for 48 hrs by sulforhodamine B assay; assay type: functional; details: read-out: GI; in short: as §1
Carbonic anhydrase 12 = Carbonic anhydrase 12 (Homo sapiens, UniProt O43570); assay: Inhibition of recombinant human carbonic anhydrase 12 preincubated with enzyme for 15 mins by phenol red dye based stopped flow CO2 hydrase assay
Carbonic anhydrase 12, sequence (O43570 whole entry): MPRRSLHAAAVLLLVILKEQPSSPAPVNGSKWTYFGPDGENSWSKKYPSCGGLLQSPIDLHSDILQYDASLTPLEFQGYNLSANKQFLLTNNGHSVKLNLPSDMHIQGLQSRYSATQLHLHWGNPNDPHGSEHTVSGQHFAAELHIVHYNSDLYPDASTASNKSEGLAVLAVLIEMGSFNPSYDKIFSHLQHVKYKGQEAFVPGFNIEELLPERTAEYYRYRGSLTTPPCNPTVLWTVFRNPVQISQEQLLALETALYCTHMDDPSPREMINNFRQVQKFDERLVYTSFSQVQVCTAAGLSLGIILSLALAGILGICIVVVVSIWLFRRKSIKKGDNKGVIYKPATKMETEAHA

NCI-H460 = assay: Antitumor activity against human NCI-H460 cells assessed as cell growth inhibition at 10 uM incubated for 48 hrs by sulforhodamine B assay; assay type: functional; details: read-out: GI; in short: as §1
NCI-H322M = assay: Antitumor activity against human NCI-H322M cells assessed as cell growth inhibition at 10 uM incubated for 48 hrs by sulforhodamine B assay; assay type: functional; details: read-out: GI; in short: as §1
HOP-62 = assay: Antitumor activity against human HOP62 cells assessed as cell growth inhibition at 10 uM incubated for 48 hrs by sulforhodamine B assay; assay type: functional; details: read-out: GI; in short: as §1
DU-145 = assay: Antitumor activity against human DU-145 cells assessed as cell growth inhibition at 10 uM incubated for 48 hrs by sulforhodamine B assay; assay type: functional; details: read-out: GI; in short: as §1
NCI-H226 = assay: Antitumor activity against human NCI-H226 assessed as cell growth inhibition at 10 uM incubated for 48 hrs by sulforhodamine B assay; assay type: functional; details: read-out: GI; in short: as §1
NCI-H522 = assay: Antitumor activity against human NCI-H522 cells assessed as cell growth inhibition at 10 uM incubated for 48 hrs by sulforhodamine B assay; assay type: functional; details: read-out: GI; in short: as §1
T47D = assay: Antitumor activity against human T-47D cells assessed as cell growth inhibition at 10 uM incubated for 48 hrs by sulforhodamine B assay; assay type: functional; details: read-out: GI
In short: (§2)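 NCI one-dose screen: 57-cell-line panel exposed at 10 μM for 48 h, Drug Evaluation Branch protocol. Growth and viability read by sulforhodamine B; data given as percent growth inhibition from the mean-graph of percent growth of treated cells.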

SNB-75 = assay: Antitumor activity against human SNB-75 cells assessed as cell growth inhibition at 10 uM incubated for 48 hrs by sulforhodamine B assay; assay type: functional; details: read-out: GI; in short: as §2
MOLT-4 = assay: Antitumor activity against human MOLT4 cells assessed as cell growth inhibition at 10 uM incubated for 48 hrs by sulforhodamine B assay; assay type: functional; details: read-out: GI; in short: as §1
SF-539 = assay: Antitumor activity against human SF539 cells assessed as cell growth inhibition at 10 uM incubated for 48 hrs by sulforhodamine B assay; assay type: functional; details: read-out: GI; in short: as §1
[1] = biological target: Cyclin-dependent kinase 2/cyclin E1 (Homo sapiens, UniProt P24941); assay: Inhibition of CDK2/cyclin E (unknown origin) expressed in baculovirus infected Sf21 insect cells using histone H1 as substrate in presence of [gamma33P]ATP
BT-549 = assay: Antitumor activity against human BT-549 cells assessed as cell growth inhibition at 10 uM incubated for 48 hrs by sulforhodamine B assay; assay type: functional; details: read-out: GI; in short: as §1
Carbonic anhydrase 1 = Carbonic anhydrase 1 (Homo sapiens, UniProt P00915); assay: Inhibition of recombinant human carbonic anhydrase 1 preincubated with enzyme for 15 mins by phenol red dye based stopped flow CO2 hydrase assay
Carbonic anhydrase 1, sequence (P00915 whole entry): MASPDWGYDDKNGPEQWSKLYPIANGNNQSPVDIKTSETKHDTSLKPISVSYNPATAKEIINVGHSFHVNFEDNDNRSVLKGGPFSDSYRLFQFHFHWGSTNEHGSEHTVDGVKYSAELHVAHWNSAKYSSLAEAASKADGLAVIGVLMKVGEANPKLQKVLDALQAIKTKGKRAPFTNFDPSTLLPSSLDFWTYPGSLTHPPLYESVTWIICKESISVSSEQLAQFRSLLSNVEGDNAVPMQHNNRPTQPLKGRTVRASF

MCF7 = assay: Antitumor activity against human MCF7 cells assessed as cell growth inhibition at 10 uM incubated for 48 hrs by sulforhodamine B assay; assay type: functional; details: read-out: GI; in short: as §1
UO-31 = assay: Antitumor activity against human UO-31 cells assessed as cell growth inhibition at 10 uM incubated for 48 hrs by sulforhodamine B assay; assay type: functional; details: read-out: GI; in short: as §2
SK-MEL-2 = assay: Antitumor activity against human SK-MEL-2 cells assessed as cell growth inhibition at 10 uM incubated for 48 hrs by sulforhodamine B assay; assay type: functional; details: read-out: GI; in short: as §1
RXF 393 = assay: Antitumor activity against human RXF 393 cells assessed as cell growth inhibition at 10 uM incubated for 48 hrs by sulforhodamine B assay; assay type: functional; details: read-out: GI; in short: as §1
Malme-3M = assay: Antitumor activity against human MALME-3M cells assessed as cell growth inhibition at 10 uM incubated for 48 hrs by sulforhodamine B assay; assay type: functional; details: read-out: GI; in short: as §1
U-251 = assay: Antitumor activity against human U251 cells assessed as cell growth inhibition at 10 uM incubated for 48 hrs by sulforhodamine B assay; assay type: functional; details: read-out: GI; in short: as §2
SK-MEL-5 = assay: Antitumor activity against human SK-MEL-5 cells assessed as cell growth inhibition at 10 uM incubated for 48 hrs by sulforhodamine B assay; assay type: functional; details: read-out: GI; in short: as §1
Carbonic anhydrase 9 = Carbonic anhydrase 9 (Homo sapiens, UniProt Q16790); assay: Inhibition of recombinant human carbonic anhydrase 9 preincubated with enzyme for 15 mins by phenol red dye based stopped flow CO2 hydrase assay
CCRF-CEM = assay: Antitumor activity against human CCRF-CEM cells assessed as cell growth inhibition at 10 uM incubated for 48 hrs by sulforhodamine B assay; assay type: functional; details: read-out: GI; in short: as §1
MDA-MB-231 = assay: Antitumor activity against human MDA-MB-231/ATCC cells assessed as cell growth inhibition at 10 uM incubated for 48 hrs by sulforhodamine B assay; assay type: functional; details: read-out: GI; in short: as §1
HOP-92 = assay: Antitumor activity against human HOP92 cells assessed as cell growth inhibition at 10 uM incubated for 48 hrs by sulforhodamine B assay; assay type: functional; details: read-out: GI; in short: as §1
PC-3 = assay: Antitumor activity against human PC-3 cells assessed as cell growth inhibition at 10 uM incubated for 48 hrs by sulforhodamine B assay; assay type: functional; details: read-out: GI; in short: as §1
Hs-578T = assay: Antitumor activity against human HS 578T cells assessed as cell growth inhibition at 10 uM incubated for 48 hrs by sulforhodamine B assay; assay type: functional; details: read-out: GI; in short: as §1
IGROV-1 = assay: Antitumor activity against human IGROV1 cells assessed as cell growth inhibition at 10 uM incubated for 48 hrs by sulforhodamine B assay; assay type: functional; details: read-out: GI; in short: as §1
SF-268 = assay: Antitumor activity against human SF268 cells assessed as cell growth inhibition at 10 uM incubated for 48 hrs by sulforhodamine B assay; assay type: functional; details: read-out: GI; in short: as §1
Carbonic anhydrase 2 = Carbonic anhydrase 2 (Homo sapiens, UniProt P00918); assay: Inhibition of recombinant human carbonic anhydrase 2 preincubated with enzyme for 15 mins by phenol red dye based stopped flow CO2 hydrase assay
LOX IMVI = assay: Antitumor activity against human LOX IMVI cells assessed as cell growth inhibition at 10 uM incubated for 48 hrs by sulforhodamine B assay; assay type: functional; details: read-out: GI; in short: as §1
CDK9/cyclin T1 = CDK9/cyclin T1 (Homo sapiens, UniProt P50750); assay: Inhibition of human full-length N-terminal GST/His6-tagged CDK9 (1 to 372 residues)/His6-tagged Cyclin-T1 (1 to 726 residues) expressed in sf9 cells using (YSPTSPS)2KK peptide as substrate in presence of [gamma33P]ATP
CDK9/cyclin T1, sequence (O60563 whole entry, the tested form may be a part): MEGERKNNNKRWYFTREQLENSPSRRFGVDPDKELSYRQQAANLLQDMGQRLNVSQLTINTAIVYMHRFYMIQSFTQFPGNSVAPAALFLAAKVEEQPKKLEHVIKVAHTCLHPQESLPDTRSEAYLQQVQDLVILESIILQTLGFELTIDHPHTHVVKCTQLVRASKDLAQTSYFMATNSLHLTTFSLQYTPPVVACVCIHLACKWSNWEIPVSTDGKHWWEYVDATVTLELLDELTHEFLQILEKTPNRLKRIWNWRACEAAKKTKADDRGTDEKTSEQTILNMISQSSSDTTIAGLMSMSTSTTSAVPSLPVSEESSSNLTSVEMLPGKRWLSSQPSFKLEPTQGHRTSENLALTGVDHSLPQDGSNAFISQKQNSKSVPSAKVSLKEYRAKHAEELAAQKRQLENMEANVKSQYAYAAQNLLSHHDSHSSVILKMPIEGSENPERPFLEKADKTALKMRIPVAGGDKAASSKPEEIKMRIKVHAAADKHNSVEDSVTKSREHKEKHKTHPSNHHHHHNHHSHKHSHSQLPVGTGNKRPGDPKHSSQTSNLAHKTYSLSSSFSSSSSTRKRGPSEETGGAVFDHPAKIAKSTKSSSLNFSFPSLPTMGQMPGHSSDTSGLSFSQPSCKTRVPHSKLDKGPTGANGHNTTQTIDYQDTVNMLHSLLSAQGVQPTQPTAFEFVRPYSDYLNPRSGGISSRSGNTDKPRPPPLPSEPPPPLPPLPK
CDK9/cyclin T1, sequence (P50750 whole entry, the tested form may be a part): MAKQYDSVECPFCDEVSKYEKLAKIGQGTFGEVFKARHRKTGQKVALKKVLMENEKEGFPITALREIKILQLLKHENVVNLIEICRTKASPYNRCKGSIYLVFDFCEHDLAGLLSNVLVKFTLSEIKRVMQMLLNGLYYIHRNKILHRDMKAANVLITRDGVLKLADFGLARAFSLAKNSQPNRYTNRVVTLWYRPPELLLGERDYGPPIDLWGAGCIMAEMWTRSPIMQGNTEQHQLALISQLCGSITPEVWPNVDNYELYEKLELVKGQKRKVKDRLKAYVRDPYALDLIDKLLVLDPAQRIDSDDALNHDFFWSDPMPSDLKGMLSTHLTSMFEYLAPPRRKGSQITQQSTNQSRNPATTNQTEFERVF

MDA-MB-468 = assay: Antitumor activity against human MDA-MB-468 cells assessed as cell growth inhibition at 10 uM incubated for 48 hrs by sulforhodamine B assay; assay type: functional; details: read-out: GI; in short: as §1
CAKI-1 = assay: Antitumor activity against human CAKI-1 cells assessed as cell growth inhibition at 10 uM incubated for 48 hrs by sulforhodamine B assay; assay type: functional; details: read-out: GI; in short: as §1
KM12 = assay: Antitumor activity against human KM12 cells assessed as cell growth inhibition at 10 uM incubated for 48 hrs by sulforhodamine B assay; assay type: functional; details: read-out: GI; in short: as §1

## N#Cc1c(-c2ccc(Br)cc2)nc2c(/N=N/c3ccc(S(N)(=O)=O)cc3)c(N)nn2c1N
HCT-116
  inhibition of growth at 10 µM: 75%
SN12C
  inhibition of growth at 10 µM: 54%
Carbonic anhydrase 12
  Ki: 43.2 nM
NCI-H460
  inhibition of growth at 10 µM: 63%
NCI-H322M
  inhibition of growth at 10 µM: 25%
HOP-62
  inhibition of growth at 10 µM: 48%
DU-145
  inhibition of growth at 10 µM: 67%
NCI-H226
  inhibition of growth at 10 µM: 34%
NCI-H522
  inhibition of growth at 10 µM: 61%
T47D
  inhibition of growth at 10 µM: 68%
SNB-75
  inhibition of growth at 10 µM: 43%
MOLT-4
  inhibition of growth at 10 µM: 98%
SF-539
  inhibition of growth at 10 µM: 61%
[1]
  IC50: > 12500 nM
BT-549
  inhibition of growth at 10 µM: 26%
Carbonic anhydrase 1
  Ki: 4160 nM
MCF7
  inhibition of growth at 10 µM: 68%
UO-31
  inhibition of growth at 10 µM: 41%
SK-MEL-2
  inhibition of growth at 10 µM: 57%
RXF 393
  inhibition of growth at 10 µM: 58%
Malme-3M
  inhibition of growth at 10 µM: 42%
U-251
  inhibition of growth at 10 µM: 59%
SK-MEL-5
  inhibition of growth at 10 µM: 54%
Carbonic anhydrase 9
  Ki: 65.7 nM
CCRF-CEM
  inhibition of growth at 10 µM: 104%
MDA-MB-231
  inhibition of growth at 10 µM: 59%
HOP-92
  inhibition of growth at 10 µM: 69%
PC-3
  inhibition of growth at 10 µM: 62%
Hs-578T
  inhibition of growth at 10 µM: 55%
IGROV-1
  inhibition of growth at 10 µM: 59%
SF-268
  inhibition of growth at 10 µM: 44%
Carbonic anhydrase 2
  Ki: 885 nM
LOX IMVI
  inhibition of growth at 10 µM: 71%
CDK9/cyclin T1
  IC50: > 12500 nM
MDA-MB-468
  inhibition of growth at 10 µM: 76%
CAKI-1
  inhibition of growth at 10 µM: 47%
KM12
  inhibition of growth at 10 µM: 48%
